# Hits are enriched below; roughly 1.5% of the tested compounds scored in any of these assays.
# VLA-4 inh: inhibition in a human VLA-4 binding assay; P13612; VLA-4 expressing cells, ligand binding flow cytometry; inhibition, % (about 7 µM as worked out from the volumes in the protocol); hit rate 0.2% among 330,000; AID 2557; in the data active = inhibition above about 50%
# Target sequence (P13612 whole entry, looked up): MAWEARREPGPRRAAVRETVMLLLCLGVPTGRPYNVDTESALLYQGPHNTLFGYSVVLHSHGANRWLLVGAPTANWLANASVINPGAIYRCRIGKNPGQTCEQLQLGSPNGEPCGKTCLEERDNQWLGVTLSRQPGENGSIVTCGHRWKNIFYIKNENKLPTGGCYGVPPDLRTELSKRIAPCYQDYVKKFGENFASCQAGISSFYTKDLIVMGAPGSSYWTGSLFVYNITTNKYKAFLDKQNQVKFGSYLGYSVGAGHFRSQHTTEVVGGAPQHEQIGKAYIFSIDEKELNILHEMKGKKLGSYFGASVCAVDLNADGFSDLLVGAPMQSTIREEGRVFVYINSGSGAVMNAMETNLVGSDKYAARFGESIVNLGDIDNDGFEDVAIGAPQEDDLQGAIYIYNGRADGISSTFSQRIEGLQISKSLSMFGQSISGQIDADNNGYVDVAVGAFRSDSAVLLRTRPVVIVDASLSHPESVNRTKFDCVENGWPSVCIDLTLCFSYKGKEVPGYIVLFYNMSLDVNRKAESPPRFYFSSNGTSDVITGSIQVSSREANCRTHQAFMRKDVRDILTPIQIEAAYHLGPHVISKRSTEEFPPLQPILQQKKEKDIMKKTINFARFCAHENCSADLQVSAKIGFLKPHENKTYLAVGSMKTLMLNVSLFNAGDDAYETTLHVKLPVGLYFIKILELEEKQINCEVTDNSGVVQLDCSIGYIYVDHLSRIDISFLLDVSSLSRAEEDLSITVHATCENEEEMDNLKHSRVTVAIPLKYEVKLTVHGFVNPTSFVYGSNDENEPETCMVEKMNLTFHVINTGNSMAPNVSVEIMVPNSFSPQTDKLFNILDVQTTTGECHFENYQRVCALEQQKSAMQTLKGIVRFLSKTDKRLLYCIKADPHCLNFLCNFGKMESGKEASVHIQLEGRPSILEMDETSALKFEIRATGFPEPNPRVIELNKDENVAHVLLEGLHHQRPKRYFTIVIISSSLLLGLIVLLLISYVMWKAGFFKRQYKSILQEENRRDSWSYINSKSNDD
# Myeloid diff 2: promotes myeloid progenitor differentiation; calls only at 10 µM; hit rate 1% among 360,000; ER-HoxA9 myeloid progenitors, lysozyme-GFP differentiation, flow cytometry;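 active = normalized GFP-positive differentiation at or above the plate's own cutoff, the solvent-only control mean plus 3 SD; inconclusive = no clear call, values can overlap the other calls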;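 note: cells exposed to compound for four days before flow analysis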
# SENP1 inh: blocks the human SENP1 SUMO protease catalytic domain; inhibition, % at 10 µM; hit rate 0.21% among 360,000; recombinant SENP1 catalytic domain, CyPet-SUMO1-YPet FRET cleavage; Q9P0U3;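 active = inhibition at least 30% at 10 µM, raw YFP signal under a set limit, fluorescence ratio 0.5 to 1.5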;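 note: 0% = enzyme with DMSO and 100% = no enzyme wells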
#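 Assay system – human recombinant His6-tagged SENP1 catalytic domain enzyme · Input – SENP1 enzyme, 20 pM final · Buffer or medium – Tris pH 8 buffer plus EDTA, NaCl, BME, BSA, NP40, catalase · Schedule – 50 min reaction at room temperature · Technique – FRET read of cyan and yellow fluorescence · Control set – no-enzyme wells low, DMSO-plus-enzyme wells high control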
# Platelet DG rel: platelet dense granule release activity; hit rate 0.22% among 300,000; AID 1663; inhibition, %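 (compounds screened at 7.5 µM in platelet-rich plasma)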; human platelet-rich plasma, SFLLRN dense granule ATP release, luminescence;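 active = mean replicate score, as percent of positive control, at or above 50; inconclusive = mean below 50 but at least one replicate at or above 50; inactive = mean and every replicate below 50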
# SENP1 inh conf: confirmation of human SENP1 SUMO protease inhibitors. shares compounds with SENP1 inh. recombinant SENP1, CyPet-SUMO1-YPet FRET cleavage. AID 651678. hit rate 34% among 520. inhibition, % at 10 µM; in the data active = inhibition mostly above about 35%, no sharp cut-off; inactive = mostly below about 32%;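 note: 0% = enzyme with DMSO and 100% = no enzyme control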
# SENP1 kin conf: SENP1 (human) inhibition, kinetic confirmation | AID 651690 | hit rate 26% among 520 | shares compounds with SENP1 inh | inhibition, % at 10 µM | recombinant SENP1, CyPet-SUMO1-YPet FRET kinetic cleavage; in the data active = inhibition mostly above about 32%, no sharp cut-off; inactive = mostly below about 29%;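 note: 0% = DMSO with enzyme and 100% = no enzyme substrate only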
# Myeloid diff: compounds promoting myeloid differentiation; shares compounds with Myeloid diff 2; ER-HoxA9 myeloid progenitors, GFP/Mac1 double-positive flow; calls only; hit rate 2% among 2,300;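 active = share of green or green-and-red cells above 9 and 9% in run 1 or 4 and 3% in run 2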
# GFP autofluor: compound fluorescence in myeloid differentiation counter-screen | fluorescence response, % (concentration not given with the values) | ER-HoxA9 myeloid progenitors, no estrogen, GFP autofluorescence flow cytometry; vehicle wells 0%, positive control 100% | shares compounds with Myeloid diff 2 | hit rate 7.4% among 2,300;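 active = over 5% cells positive for green fluorescent reporter, or over 2% positive for both it and APC stain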;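 note: range taken on the double positive population between DMSO and positive control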
# Active calls of the source: *; i = inactive; u = inconclusive; x = no result shown; + = active, no number.
SMILES,VLA-4 inh,Myeloid diff 2,SENP1 inh,Platelet DG rel,SENP1 inh conf,SENP1 kin conf,others
COc1cc(OC)c(OC)cc1/C=C1/C(=O)N=C(N)N1C,-108,i,3,-2,x,x,
CN(C)C(=O)[C@H]1C[C@H]1[C@@H](O)[C@H](CO)NC(=O)[C@H](Cc1ccccc1)NC(=O)OC(C)(C)C,19,i,1,0,x,x,
Cc1cccc(-n2c(=O)c3c4c(sc3n3c(=S)[nH]nc23)CCC4)c1,x,i,7,1,x,x,
CN(C)c1ncc(CN2CCC(C(=O)Nc3ccc(-n4cccn4)cc3)CC2)s1,3,i,-2,-2,x,x,
CC1(C)CC(=O)C2=C(C1)Nc1ccccc1S2,0,i,46*,6,29*,5,
COc1ccc(CCNC(=O)c2ccc3c(c2)S(=O)(=O)N=C2CCCCCN23)cc1,32,i,0,7,x,x,
N#C/C(=C\c1ccc(/C=C(/C#N)c2nn(CCO)c(N)c2C#N)cc1)c1nn(CCO)c(N)c1C#N,4,i,38*,-51,33,27,Myeloid diff=i;GFP autofluor=1
Cn1c(=O)oc2cc(S(=O)(=O)N3CCCC(C(=O)NCc4cccs4)C3)ccc21 (stereo not given),-6,i,1,2,x,x,Myeloid diff=i;GFP autofluor=0
Cc1c(NN=C(C#N)C#N)c(=O)n(-c2ccccc2)n1C,-1,i,46*,3,14,18,
CNc1nc(-c2ccc([N+](=O)[O-])cc2)cs1,-5,i,44*,3,13,12,
CC[n+]1c(/C=C/N(C)c2ccccc2)oc2ccc(F)cc21,i,u,1,-35,x,x,
COc1ccc2cc(C3=CC(=O)CC(C)(C)C3=O)ccc2c1,x,i,32*,x,-1,5,
N#CCSc1ccccc1NC(=O)COC(=O)CCNC(=O)c1ccc([N+](=O)[O-])cc1,x,+,32*,x,8,6,Myeloid diff=i;GFP autofluor=41*
COC(=O)COc1ccc(S(=O)(=O)Nc2ccc3c(c2)OCO3)cc1,9,i,0,0,x,x,
CC(=O)Nc1nc(-c2ccccc2)nc(-c2ccccc2OC(C)=O)n1,11,+,3,8,x,x,Myeloid diff=i;GFP autofluor=0
CC(O)CN1CCN(C(=O)CN2C(=O)NC(c3ccccc3)(c3ccccc3)C2=O)CC1 (stereo not given),26,i,2,-3,x,x,
CC1(c2ccccc2)NC(=O)N(CC(=O)Nc2cccc(C#N)c2)C1=O (stereo not given),12,i,0,10,x,x,
CC(=O)C1=C(C)N=c2s/c(=C/c3ccc4c(c3)OCO4)c(=O)n2C1c1ccc(N(C)C)cc1 (stereo not given),x,+,65*,x,32,18,Myeloid diff=i;GFP autofluor=22*
N#Cc1ccc(C(=O)Nc2cccc3ccccc23)c(F)c1,0,i,1,2,x,x,
CC(C)N1CC23C=CC(O2)C(C(=O)OCc2ccccc2)C3C1=O (stereo not given),1,i,3,1,x,x,
COc1ccc(C(=O)N2CCc3cc(OC)c(OC)cc3C2c2ccc(OC)c(OC)c2)cc1 (stereo not given),22,i,2,6,x,x,Myeloid diff=i;GFP autofluor=0
Cc1noc(C)c1C(=O)OCC(=O)Nc1ccccc1SCC#N,-270,+,44*,x,17,14,Myeloid diff=i;GFP autofluor=57*
COc1ccc(CCn2c(=S)[nH]c3cc(C(=O)NCc4ccco4)ccc3c2=O)cc1OC,-4,i,2,-9,x,x,Myeloid diff=i;GFP autofluor=0
CC1CCCC/C1=N\NC(=S)Nc1cccnc1 (stereo not given),-2,i,0,0,x,x,
CN1/C(=C/C=C(C#N)C#N)C=Cc2ccccc21,-3,+,97*,4,9,9,
CCOC(=O)c1c(C#N)c(SCC(=O)Nc2ccc(OC)cc2)nc2c1CN(CC)CC2,-1,i,40*,7,20,11,
COc1ccc2nc3ccccc3nc2c1NC(=O)c1ccc(Br)cc1,-13,+,92*,-4,105*,60*,Myeloid diff=i;GFP autofluor=5.4*
O=C(O)c1ccccc1Nc1ccc([N+](=O)[O-])cc1,26,i,0,2,x,x,Myeloid diff=+;GFP autofluor=1
CC1=CC(=O)C=C/C1=C(/c1ccc(O)cc1C)c1ccccc1S(=O)(=O)O,0,i,36*,x,18,16,
